Laboratory results reported in ChEMBL document CHEMBL1137373 (J Med Chem, 2006).
One block for each molecule: values may come before it.

Legend:
[1] = molecular target: T1, Amyloid-beta precursor protein (Homo sapiens, UniProt P05067); experiment: Displacement of [125I]IMPY from beta amyloid protein 40
[2] = molecular target: T1, Amyloid-beta precursor protein; experiment: Displacement of [125I]IMSB from beta amyloid protein 40
Mus musculus [3] = experiment: Biodistribution in spleen of iv dosed piperine-treated ICR mouse after 60 mins; type: ADME, organism-based; conditions: in vivo, 1 h
Summary of the method: (§1)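 Male ICR mice (25-30 g, four per time point) given radioligand mixed with piperine (2 mg/kg) in 0.2 mL 10% ethanol-saline by tail vein, 1.85 MBq for the 18F tracer. Killed at 2, 30, 60 or 120 min. Blood and organs removed, weighed and gamma-counted. Data given as % injected dose per gram tissue.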

Mus musculus [4] = experiment: Biodistribution in kidney of iv dosed piperine-treated ICR mouse after 2 mins; type: ADME, organism-based; conditions: in vivo; summary of the method: as §1
Mus musculus [5] = experiment: Biodistribution in brain of iv dosed piperine-treated ICR mouse after 2 mins; type: ADME, organism-based; conditions: in vivo; summary of the method: as §1
Mus musculus [6] = experiment: Biodistribution in blood of iv dosed piperine-treated ICR mouse after 60 mins; type: ADME, organism-based; conditions: in vivo, 1 h; summary of the method: as §1
Mus musculus [7] = experiment: Biodistribution in muscle of iv dosed ICR mouse after 60 mins; type: ADME, organism-based, Muscle tissue; conditions: in vivo, 1 h
Summary of the method: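 Male ICR mice (25-30 g, four per time point) injected by tail vein with radioligand (0.74 MBq 125I or 1.85 MBq 18F) in 0.2 mL 10% ethanol-saline. Sacrificed at 2, 30, 60 or 120 min. Blood, organs, muscle and thyroid or bone weighed and counted in a gamma counter. Expressed as % injected dose per gram.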

[8] = Partition coefficient, log P of the compound; type: physicochemical; conditions: octanol/water
Summary of the method: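 Radioligand added to octanol/water (600 µL each), vortexed 3 min, centrifuged 2000 rpm 5 min. Aliquots of both layers counted, repartitioned until consistent. Run in triplicate. Log P taken as log of octanol/water cpm ratio.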

Mus musculus [9] = experiment: Stability in iv dosed ICR mouse brain after 60 mins; type: ADME, organism-based; conditions: in vivo, 1 h
Summary of the method: (§2)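 Male ICR mice (25-30 g) given 18F radioligand (14.8 MBq/mouse) by tail vein, killed at 2, 30 and 60 min. Blood and whole brain homogenized in 1 mL chilled absolute ethanol, centrifuged 3000 rpm 3 min. Supernatant analysed by radio-TLC (20:1 CH2Cl2-CH3OH and 1:1:0.01 CH2Cl2-CH3OH-triethylamine) for percent parent radioligand.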

Mus musculus [10] = experiment: Stability in iv dosed ICR mouse blood after 60 mins; type: ADME, organism-based; conditions: in vivo, 1 h; summary of the method: as §2
Homo sapiens = species on record: Homo sapiens; experiment: Increase in bioavailability in human in presence of piperine after 45 mins; type: ADME, organism-based; conditions: in vivo, 0.75 h
Rattus norvegicus = species on record: Rattus norvegicus; experiment: Increase in bioavailability in rat in presence of piperine at 1 to 2 hrs; type: ADME, organism-based; conditions: in vivo

T1 sequence (P05067 whole entry): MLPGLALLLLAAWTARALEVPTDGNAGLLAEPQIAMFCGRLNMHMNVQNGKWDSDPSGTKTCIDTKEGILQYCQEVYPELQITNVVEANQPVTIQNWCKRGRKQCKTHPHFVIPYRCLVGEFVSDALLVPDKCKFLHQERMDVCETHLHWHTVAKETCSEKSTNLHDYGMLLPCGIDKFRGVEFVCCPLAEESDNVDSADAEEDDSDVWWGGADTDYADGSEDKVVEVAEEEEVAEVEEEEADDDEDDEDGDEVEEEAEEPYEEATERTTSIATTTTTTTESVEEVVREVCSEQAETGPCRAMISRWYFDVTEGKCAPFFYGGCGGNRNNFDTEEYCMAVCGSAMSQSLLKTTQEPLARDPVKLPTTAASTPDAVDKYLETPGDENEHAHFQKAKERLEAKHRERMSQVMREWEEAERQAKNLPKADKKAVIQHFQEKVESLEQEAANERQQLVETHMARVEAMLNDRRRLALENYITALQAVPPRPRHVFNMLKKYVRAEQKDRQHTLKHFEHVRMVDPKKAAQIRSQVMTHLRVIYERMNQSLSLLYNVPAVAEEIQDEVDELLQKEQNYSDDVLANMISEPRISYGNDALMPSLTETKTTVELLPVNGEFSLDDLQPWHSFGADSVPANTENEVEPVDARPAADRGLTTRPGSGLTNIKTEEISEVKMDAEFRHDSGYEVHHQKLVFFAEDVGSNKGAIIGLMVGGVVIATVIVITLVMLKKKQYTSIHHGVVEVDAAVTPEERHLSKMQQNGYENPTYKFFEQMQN

SMILES: COc1cc(/C=C/C(O)=C/C(C)=O)ccc1OCCF
- Ki [1]: 958 nM

SMILES: O=C(O)c1cc(/N=N/c2ccc(-c3ccc(/N=N/c4ccc(O)c(C(=O)O)c4)cc3)cc2)ccc1O [CHRYSAMINE G]
- Ki [2]: 0.16 nM

SMILES: COc1cc(/C=C/C(O)=C/C(C)=O)cc(I)c1O
- Ki [1]: 24.9 nM

SMILES: COc1cc(/C=C/C(C)=O)ccc1OCCF
- Ki [1]: 233 nM

SMILES: COc1cc(/C=C/C(C)=O)ccc1OCCCF
- Ki [1]: 839 nM

SMILES: COc1cc(/C=C/C(O)=C/C(C)=O)ccc1OCCCF
- Ki [1]: 316 nM

SMILES: COc1cc(/C=C/C(C)=O)cc(I)c1O
- Ki [1]: 36.6 nM
- Ki [2]: 20 nM

Results, then the molecule that gave them:

- Drug uptake (Mus musculus [3]): 41.07 % ID/g
- Drug uptake (Mus musculus [4]): 8.69 % ID/g
- Drug uptake (Mus musculus [5]): 0.77 % ID/g
- Drug uptake (Mus musculus [6]): 0.82 % ID/g
- Drug uptake (Mus musculus [7]): 0.27 % ID/g
- logP [8]: 1.84
- Activity (Mus musculus [9]): Active
- Activity (Mus musculus [10]): Not Active
SMILES: COc1cc(/C=C/C(O)=C/C(=O)/C=C/c2ccc(OCCC[18F])c(OC)c2)ccc1O

- logP [8]: 0.94
SMILES: COc1cc(/C=C/C(O)=C/C(=O)/C=C/c2cc([125I])c(O)c(OC)c2)ccc1O

- Ki [2]: 0.07 nM
SMILES: COc1cc(/C=C/C(O)=C/C(=O)/C=C/c2ccc(OCCCF)c(OC)c2)ccc1O

- Ki [2]: 9.37 nM
SMILES: COc1cc(/C=C/C(O)=C/C(=O)/C=C/c2cc(I)c(O)c(OC)c2)ccc1O

- Drug uptake (Mus musculus [7]): 0.26 % ID/g
- logP [8]: 1.35
SMILES: COc1cc(/C=C/C(O)=C/C(C)=O)cc([125I])c1O

- Bioavailability Increase (Homo sapiens): 2000%
- Bioavailability Increase (Rattus norvegicus): 154%
SMILES: COc1cc(/C=C/C(=O)CC(=O)/C=C/c2ccc(O)c(OC)c2)ccc1O [CURCUMIN]
